Twelve compounds from publication PMC3827909 (The Journal of organic chemistry, 2013) can be followed below.

Experiment [1] relates to HT-29 human colon cancer cell line. Put plainly: Cytotoxicity against HT-29 cell line. The format is cell-based. Particulars: HT-29, read-out: cytotoxicity IC50 (concentration inhibiting HT-29 cell growth by 50%). Put shortly: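 Pure isolates were tested against HT-29 human colon cancer cells, with a positive control. IC50 is the concentration that inhibits HT-29 cell growth by 50%, and an IC50 below 10 μM is counted as active.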

The target in experiment [2] is NF-κB p65 (Homo sapiens, UniProt Q04206). Put plainly: NF-κB p65 inhibition assay. The format is cell-based.
Chain of NF-κB p65 (Q04206 whole entry): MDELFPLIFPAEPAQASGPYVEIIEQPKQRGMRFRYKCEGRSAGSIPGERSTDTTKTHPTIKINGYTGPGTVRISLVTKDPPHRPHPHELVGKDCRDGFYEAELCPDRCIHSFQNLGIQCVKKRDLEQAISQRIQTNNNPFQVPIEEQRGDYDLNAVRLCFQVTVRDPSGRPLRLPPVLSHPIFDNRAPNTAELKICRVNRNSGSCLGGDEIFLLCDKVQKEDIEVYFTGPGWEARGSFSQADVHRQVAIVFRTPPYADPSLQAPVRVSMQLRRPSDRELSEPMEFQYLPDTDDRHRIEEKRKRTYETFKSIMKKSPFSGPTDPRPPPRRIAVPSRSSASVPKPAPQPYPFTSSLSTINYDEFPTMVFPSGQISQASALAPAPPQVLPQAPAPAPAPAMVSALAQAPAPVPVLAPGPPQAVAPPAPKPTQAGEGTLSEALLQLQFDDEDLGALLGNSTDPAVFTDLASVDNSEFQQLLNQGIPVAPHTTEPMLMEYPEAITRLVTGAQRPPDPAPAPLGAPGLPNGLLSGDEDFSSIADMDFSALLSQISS
Experiment [3] can be described thus: Hydroxyl radical-scavenging assay. Format: biochemical. The settings on record: ED50 <20 μM considered active. The method in brief: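 In vitro scavenging assay run on the solvent partitions of the methanolic root-bark extract (hexanes, CHCl3, EtOAc, n-BuOH) and on pure isolates, with a positive control. ED50 is the concentration that scavenges hydroxyl radicals by 50%.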

As to `C=CC(C)(CO)c1cc2c(=O)c(-c3ccc(O)cc3O)coc2cc1O` (stereo not drawn) [compound 8, 7-hydroxy-6-(1-hydroxy-2-methylbut-3-en-2-yl)-2′,4′-dihydroxyisoflavone], the values for the IC50 in experiment [1] and in experiment [2] were greater than 10 µM and 0.45 µM, respectively. Moreover, the “hydroxy radical-scavenging ED50 (concentration scavenging hydroxyl radical by 50%)” value in experiment [3] came out at 2.2 µM.

`C=CC(C)(CO)c1cc2cc(-c3ccc(O)cc3O)c(=O)oc2cc1O` (stereo not drawn) [compound 7, 7-hydroxy-6-(1-hydroxy-2-methylbut-3-en-2-yl)-2′,4′-dihydroxy-3-phenylcoumarin]: in experiment [3], the “hydroxy radical-scavenging ED50 (concentration scavenging hydroxyl radical by 50%)” value is greater than 20 µM.

For `CC1(C)c2cc3cc(-c4ccc(O)cc4O)c(=O)oc3cc2OC1CO` (stereo not drawn) [compound 5, 6-(2,7-epoxy-3-methylbut-1-ol-3-yl)-2′,4′-dihydroxy-3-phenylcoumarin], in experiment [3], the “hydroxy radical-scavenging ED50 (concentration scavenging hydroxyl radical by 50%)” value worked out at 18.5 µM.

`C=CC(C)(C)c1cc2c(cc1O)OC[C@H](c1cc(-c3oc4cc(O)ccc4c3C(=O)c3cc(C(C)(C)C=C)c(O)cc3O)c(O)cc1O)C2` [compound 3, sphenostylisin C]: the “hydroxy radical-scavenging ED50 (concentration scavenging hydroxyl radical by 50%)” value in experiment [3] amounted to 0.94 µM.

With `C=CC(C)(CO)c1cc(CC(=O)c2ccc(O)cc2O)c(O)cc1O` (stereo not drawn) [compound 11, 2,4-dihydroxy-2′,4′-dihydroxy-5′-(1-hydroxy-2-methylbut-3-en-2-yl)deoxybenzoin], the IC50 is greater than 10 µM in experiment [1] and greater than 20 µM in experiment [2]. Also, the “hydroxy radical-scavenging ED50 (concentration scavenging hydroxyl radical by 50%)” value in experiment [3] is 0.63 µM.

`C=CC(C)(O)Cc1cc2cc(-c3ccc(O)cc3O)c(=O)oc2cc1O` (stereo not drawn) [compound 6, 7-hydroxy-6-(2-hydroxy-2-methylbut-3-en-1-yl)-2′,4′-dihydroxy-3-phenylcoumarin]: in experiment [3], the “hydroxy radical-scavenging ED50 (concentration scavenging hydroxyl radical by 50%)” value is greater than 20 µM.

Consider `CC1(C)c2cc(CC(=O)c3ccc(O)cc3O)c(O)cc2OC1CO` (stereo not drawn) [compound 9, 2,4-dihydroxy-2′-dihydroxy-5′-(2,4′-epoxy-3-methylbut-1-ol-3-yl)deoxybenzoin], for which the “hydroxy radical-scavenging ED50 (concentration scavenging hydroxyl radical by 50%)” value in experiment [3] was 1.0 µM.

`C=CC(C)(O)Cc1cc(CC(=O)c2ccc(O)cc2O)c(O)cc1O` (stereo not drawn) [compound 10, 2,4-dihydroxy-2′,4′-dihydroxy-5′-(2-hydroxy-2-methylbut-3-en-1-yl)deoxybenzoin]: the IC50 is greater than 10 µM in experiment [1] and greater than 20 µM in experiment [2]. Besides, the “hydroxy radical-scavenging ED50 (concentration scavenging hydroxyl radical by 50%)” value in experiment [3] worked out at 0.60 µM.

Regarding `O=c1c(O)c(-c2ccc(O)c(O)c2)oc2cc(O)cc(O)c12` [quercetin, reference compound], the “hydroxy radical-scavenging ED50 (concentration scavenging hydroxyl radical by 50%)” value in experiment [3] was determined as 1.2 µM.

For the compound `C=CC(C)(C)c1cc(C(=O)c2c(-c3cc(-c4cc5cc(C(C)(C)C=C)c(O)cc5oc4=O)c(O)cc3O)oc3cc(O)ccc23)c(O)cc1O` [compound 1, sphenostylisin A], the “NF-κB inhibitory potency relative to compound 3” value in experiment [2] (times more potency than compound 3) is given as 75 times. For the same compound, in experiment [2] (times more potent than rocaglamide), the “NF-κB p65 inhibitory potency relative to the positive control rocaglamide” value is reported as greater than 10 times. In addition, the “hydroxy radical-scavenging ED50 (concentration scavenging hydroxyl radical by 50%)” value in experiment [3] was 0.71 µM.

For `C=CC(C)(C)c1cc(-c2oc3cc(O)ccc3c2Cc2cc(-c3cc4cc(C(C)(C)C=C)c(O)cc4oc3=O)c(O)cc2O)c(O)cc1O` [compound 2, sphenostylisin B], the “hydroxy radical-scavenging ED50 (concentration scavenging hydroxyl radical by 50%)” value in experiment [3] was found to be 0.73 µM.

Regarding `C=CC(C)(C)c1cc2cc(-c3ccc(O)cc3O)c(=O)oc2cc1O` [compound 4, 7-hydroxy-6-(2-methylbut-3-en-2-yl)-2′,4′-dihydroxy-3-phenylcoumarin], the “NF-κB p65 inhibitory activity retained relative to compound 1” value in experiment [2] (fraction of the activity of 1) is reported as “one-tenth”. The “hydroxy radical-scavenging ED50 (concentration scavenging hydroxyl radical by 50%)” value in experiment [3] was 2.6 µM.
